Here are results for 1 molecule from ChEMBL document CHEMBL1165899, “Synthesis and antitumor evaluation of novel cyclic arylsulfonylureas: ADME-T and pharmacophore prediction” (2010).

Common to all, as to assay type: functional
For one assay, the system named is HT-29. In words: Growth inhibition of human HT-29 cells at 10 uM after 48 hrs by sulforhodamine B assay relative to control. The conditions noted are these: HT-29, 48 h, read-out: GI. Background: Sulforhodamine B stains cellular protein and so reports cell mass.
For another assay, the system named is OVCAR-4. In words: Growth inhibition of human OVCAR4 cells at 10 uM after 48 hrs by sulforhodamine B assay relative to control. As to conditions: OVCAR-4, 48 h, read-out: GI.
Another assay has as its system U-251. In words: Growth inhibition of human U251 cells at 10 uM after 48 hrs by sulforhodamine B assay relative to control. As to conditions: U-251, 48 h, read-out: GI. Put shortly: (§1)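 NCI 60-cell-line single-dose screen at 10 µM. Cells were plated at 5000–40,000 cells/well according to doubling time, in medium with 2 mM L-glutamine, and held 24 h at 37 °C, 5% CO₂, 100% humidity before drug. Time-zero plates were TCA-fixed. Exposure was 48 h, then TCA fixation and sulforhodamine B staining for 10 min, acetic acid washes, 10 mM trizma solubilization and A515. % inhibition = 100 − % activity, where 100% is the DMSO-solvent control.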

The next assay concerns Malme-3M. The experiment in a line: Growth inhibition of human MALME-3M cells at 10 uM after 48 hrs by sulforhodamine B assay relative to control. The conditions noted are these: read-out: GI.
A further assay deals with NCI-H23. The experiment in a line: Growth inhibition of human NCI-H23 cells at 10 uM after 48 hrs by sulforhodamine B assay relative to control. As to conditions: NCI-H23, 48 h, read-out: GI.
The next assay has as its system 786-0. The experiment in a line: Growth inhibition of human 786-0 cells at 10 uM after 48 hrs by sulforhodamine B assay relative to control. As to conditions: 786-0, 48 h, read-out: GI.
The test system of another assay is T47D. The experiment in a line: Growth inhibition of human T47D cells at 10 uM after 48 hrs by sulforhodamine B assay relative to control. The conditions noted are these: read-out: GI. Put shortly:
as §1

For a further assay, the system named is SNB-19. The experiment in a line: Growth inhibition of human SNB19 cells at 10 uM after 48 hrs by sulforhodamine B assay relative to control. As to conditions: SNB-19, 48 h, read-out: GI.
For another assay, the system named is BT-549. In words: Growth inhibition of human BT549 cells at 10 uM after 48 hrs by sulforhodamine B assay relative to control. The conditions noted are these: BT-549, 48 h, read-out: GI.
For a further assay, the system named is HCT-15. The experiment in a line: Growth inhibition of human HCT15 cells at 10 uM after 48 hrs by sulforhodamine B assay relative to control. The conditions noted are these: HCT-15, 48 h, read-out: GI.
A further assay concerns MDA-MB-435. The experiment in a line: Growth inhibition of human MDA-MB-435 cells at 10 uM after 48 hrs by sulforhodamine B assay relative to control. The conditions noted are these: MDA-MB-435, 48 h, read-out: GI.
The next assay has as its system UACC-62. In words: Growth inhibition of human UACC62 cells at 10 uM after 48 hrs by sulforhodamine B assay relative to control. As to conditions: UACC-62, 48 h, read-out: GI. The method, boiled down: as §1
A further assay concerns HL-60(TB). In words: Growth inhibition of human HL-60(TB) cells at 10 uM after 48 hrs by sulforhodamine B assay relative to control. As to conditions: HL-60, 48 h, read-out: GI. The method, boiled down:
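Part of a 60-cell-line panel screen at a single concentration. Cells were plated at 5000–40,000 cells/well according to doubling time and pre-incubated 24 h at 37 °C, 5% CO₂, with time-zero plates fixed. Drug exposure ran 48 h. Plates were stained with SRB, rinsed with 1% acetic acid, dye dissolved in 10 mM trizma base, read at 515 nm. % inhibition = 100 − % activity versus DMSO-only wells; 100–200% denotes lethality.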

A further assay has as its system HCT-116. In words: Growth inhibition of human HCT116 cells at 10 uM after 48 hrs by sulforhodamine B assay relative to control. As to conditions: HCT-116, 48 h, read-out: GI.
In the next assay the test system is NCI-H460. The experiment in a line: Growth inhibition of human NCI-H460 cells at 10 uM after 48 hrs by sulforhodamine B assay relative to control. The conditions noted are these: NCI-H460, 48 h, read-out: GI.
For the next assay, the system named is HCC 2998. In words: Growth inhibition of human HCC2998 cells at 10 uM after 48 hrs by sulforhodamine B assay relative to control. The conditions noted are these: HCC 2998, 48 h, read-out: GI.
Assay [1] can be described thus: Growth inhibition of human Hs 578T cells at 10 uM after 48 hrs by sulforhodamine B assay relative to control. The conditions noted are these: read-out: GI.
A further assay relates to SK-MEL-28. The experiment in a line: Growth inhibition of human SK-MEL-28 cells at 10 uM after 48 hrs by sulforhodamine B assay relative to control. The conditions noted are these: SK-MEL-28, 48 h, read-out: GI.
A further assay deals with PC-3. In words: Growth inhibition of human PC3 cells at 10 uM after 48 hrs by sulforhodamine B assay relative to control. The conditions noted are these: PC-3, 48 h, read-out: GI.
The next assay deals with A549. In words: Growth inhibition of human A549 cells at 10 uM after 48 hrs by sulforhodamine B assay relative to control. The conditions noted are these: A549, 48 h, read-out: GI.
The test system of a further assay is SK-MEL-2. In words: Growth inhibition of human SK-MEL-2 cells at 10 uM after 48 hrs by sulforhodamine B assay relative to control. The conditions noted are these: SK-MEL-2, 48 h, read-out: GI.
The test system of the next assay is M14. In words: Growth inhibition of human M14 cells at 10 uM after 48 hrs by sulforhodamine B assay relative to control. As to conditions: M14, 48 h, read-out: GI.
The subject of a further assay is CCRF-CEM. The experiment in a line: Growth inhibition of human CCRF-CEM cells at 10 uM after 48 hrs by sulforhodamine B assay relative to control. As to conditions: read-out: GI.

SMILES strings stand for the structures.

Consider `CN(C)c1ccc(/C=C2\NC(=O)N(S(=O)(=O)c3ccc(Cl)cc3)C2=O)cc1`, for which the inhibition of growth at 10 µM is -2.64% in the assay on HT-29; 7.93% in the assay on OVCAR-4; -0.69% with U-251; -49.7% in the assay with Malme-3M; -1.8% with NCI-H23; -0.44% with 786-0. Moreover, the inhibition of growth at 10 µM with T47D was -9.29%; with SNB-19, -6.78%; with BT-549, 4.63%; in the assay with HCT-15 it was 1.55%; in the assay on MDA-MB-435 it was -4.89%; in the assay with UACC-62 it was 3.93%. Further, the inhibition of growth at 10 µM was 4.85% in the assay with HL-60(TB); -3.55% in the assay with HCT-116; -15.8% in the assay with NCI-H460; -54% with HCC 2998; 14.1% in [1]; -4.69% in the assay on SK-MEL-28. Besides, the inhibition of growth at 10 µM was -6.65% in the assay on PC-3; -8.84% in the assay on A549; 1.29% in the assay with SK-MEL-2; 200% in the assay on M14; 2.95% in the assay with CCRF-CEM.
